Molecular target: T1, Ectonucleoside triphosphate diphosphohydrolase 3 (Homo sapiens) (UniProt O75355)
T1 sequence (whole entry): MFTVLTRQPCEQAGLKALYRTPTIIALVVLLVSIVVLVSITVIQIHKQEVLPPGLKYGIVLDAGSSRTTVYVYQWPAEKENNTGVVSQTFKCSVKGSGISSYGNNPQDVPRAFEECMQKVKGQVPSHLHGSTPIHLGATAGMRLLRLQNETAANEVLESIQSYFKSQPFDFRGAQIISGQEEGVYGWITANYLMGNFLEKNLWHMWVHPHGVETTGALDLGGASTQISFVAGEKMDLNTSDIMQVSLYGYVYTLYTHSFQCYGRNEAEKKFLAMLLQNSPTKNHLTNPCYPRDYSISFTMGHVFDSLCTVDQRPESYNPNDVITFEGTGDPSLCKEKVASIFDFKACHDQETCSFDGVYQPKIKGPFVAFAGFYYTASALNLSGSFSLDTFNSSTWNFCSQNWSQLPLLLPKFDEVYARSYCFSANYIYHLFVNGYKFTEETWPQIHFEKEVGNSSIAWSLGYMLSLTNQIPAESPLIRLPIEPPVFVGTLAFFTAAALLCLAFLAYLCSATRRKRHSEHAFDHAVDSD
Test: Activity of human NTPDase3 expressed in COS7 cells assessed as amount of inorganic phosphate released using ATP as the substrate at 100 uM after 15 mins by malachite green reagent method
Format: cell-based
Details: COS-7
Outline: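 Crude membrane-enriched protein extract of transiently transfected COS-7 cells, preincubated 3 min at 37 °C in Tris-Ringer buffer pH 7.3. Reaction started with 100 μM ATP, or with the analogue alone at 100 μM to test it as substrate. Stopped after 15 min with malachite green reagent; released Pi read at 630 nm. Mean ± SD, n = 3.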

Nc1ncnc2c1ncn2[C@@H]1O[C@H](COP(=O)(O)CP(=O)(O)OP(=O)(O)CP(=O)(O)OC[C@H]2O[C@@H](n3cnc4c(N)ncnc43)[C@H](O)[C@@H]2O)[C@@H](O)[C@H]1O
Activity: 5.3%

Nc1ncnc2c1ncn2[C@H]1C[C@H](O)[C@@H](COP(=O)(O)CP(=O)(O)OP(=O)(O)CP(=O)(O)OC[C@H]2O[C@@H](n3cnc4c(N)ncnc43)C[C@@H]2O)O1
Activity: 1.8%
